# According to ChEMBL document CHEMBL1125185, “Nonpeptide angiotensin II receptor antagonists: the discovery of a series of N-(biphenylylmethyl)imidazoles as potent, orally active antihypertensives” (J Med Chem, 1991):
# Calls of active or inactive are those of the source. The calls are words filed in the database; no cut-off is given here.
# Legend:
# Angiotensin II receptor = target: T1, Angiotensin II receptor (Rattus norvegicus, UniProt P29089+P25095+P35351); experiment: Inhibition of radioligand [3H]angiotensin II binding to angiotensin II receptor of rat adrenal cortical membrane
# T1 sequence (P29089 whole entry): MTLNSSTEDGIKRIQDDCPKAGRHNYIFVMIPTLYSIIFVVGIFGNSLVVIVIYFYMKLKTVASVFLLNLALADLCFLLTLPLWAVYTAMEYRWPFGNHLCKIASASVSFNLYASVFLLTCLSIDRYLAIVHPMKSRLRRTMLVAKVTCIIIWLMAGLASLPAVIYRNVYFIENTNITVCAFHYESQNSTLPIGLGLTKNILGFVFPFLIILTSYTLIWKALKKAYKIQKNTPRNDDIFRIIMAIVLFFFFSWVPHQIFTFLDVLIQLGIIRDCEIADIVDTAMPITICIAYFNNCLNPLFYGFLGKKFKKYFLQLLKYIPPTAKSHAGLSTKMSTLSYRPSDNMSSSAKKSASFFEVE
# T1 sequence (P25095 whole entry): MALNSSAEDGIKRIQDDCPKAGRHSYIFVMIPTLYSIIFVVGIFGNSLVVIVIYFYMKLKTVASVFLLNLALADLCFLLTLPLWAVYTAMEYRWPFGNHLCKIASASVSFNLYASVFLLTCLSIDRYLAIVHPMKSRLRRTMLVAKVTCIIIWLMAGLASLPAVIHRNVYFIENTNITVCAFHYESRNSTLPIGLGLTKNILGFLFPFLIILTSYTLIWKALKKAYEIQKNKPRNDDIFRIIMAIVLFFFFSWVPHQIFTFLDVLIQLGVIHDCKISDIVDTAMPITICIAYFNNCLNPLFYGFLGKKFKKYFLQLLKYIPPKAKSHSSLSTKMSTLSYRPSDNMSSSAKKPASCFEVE
# T1 sequence (P35351 whole entry): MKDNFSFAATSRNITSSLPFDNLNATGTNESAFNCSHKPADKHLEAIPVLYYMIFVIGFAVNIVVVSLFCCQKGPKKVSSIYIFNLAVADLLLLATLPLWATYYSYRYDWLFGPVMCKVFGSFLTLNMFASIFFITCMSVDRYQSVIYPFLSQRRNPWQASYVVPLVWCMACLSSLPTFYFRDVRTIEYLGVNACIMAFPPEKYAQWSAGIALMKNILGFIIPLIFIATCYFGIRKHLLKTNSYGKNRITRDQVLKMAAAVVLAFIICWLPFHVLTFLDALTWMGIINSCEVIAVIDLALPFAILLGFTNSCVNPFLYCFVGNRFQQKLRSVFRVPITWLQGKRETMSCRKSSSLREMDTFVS
# Outline: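 Rat adrenal cortical microsomes came from male Sprague-Dawley CD rats (300-400 g) and were prepared at 4 °C in sucrose/EDTA/Tris pH 7.4. Samples were filtered and counted, in duplicate. Specific binding was defined with 1 µM unlabeled AII. IC50 was taken from the linear portion of the displacement curve.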
# Rattus norvegicus [1] = experiment: Blood pressure lowering activity in renal hypertensive rats after intravenous administration; type: functional
# Outline: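 Male Sprague-Dawley CD rats had the left renal artery ligated under hexobarbital (100 mg/kg ip). Six days later the jugular vein and carotid artery were cannulated under hexobarbital (90 mg/kg ip). Compound was given intravenously to the conscious hypertensive rats while mean arterial pressure was recorded.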
# Rattus norvegicus [2] = experiment: Blood pressure lowering activity in renal hypertensive rats after peroral administration; type: functional
# Outline: (§1)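 Conscious male Sprague-Dawley CD rats, six days after left renal artery ligation and with jugular and carotid cannulae, were dosed by oral gavage at 1-100 mg/kg (4-6 rats/dose). Mean arterial pressure was monitored for 3 h.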
# [3] = Ionization constant for the compound; type: physicochemical, Rattus norvegicus
# Rattus norvegicus [4] = experiment: Blood pressure lowering activity in renal hypertensive rats after peroral administration; Inactive indicates fail to cause significant drop in blood pressure even at 100 mg/kg (in vivo); type: functional, organism-based; set-up: dose 100 mg/kg; outline: as §1
Structure (SMILES),IC50 (Angiotensin II receptor),Activity (Rattus norvegicus [1]),Activity (Rattus norvegicus [2]),pKa [3],Activity (Rattus norvegicus [4])
CCCCc1nc(Cl)c(CO)n1Cc1ccc(-c2cccc(C)c2C(=O)O)cc1,1900 nM,3 mg/kg,10 mg/kg,,
CCCCc1nc(Cl)c(CO)n1Cc1ccc(-c2ccccc2-c2[nH]nnc2C(=O)OC)cc1,260 nM,>1 mg/kg,>10 mg/kg,7,
CCc1nc(Cl)c(CO)n1Cc1ccc(-c2ccccc2C(=O)O)cc1,1700 nM,10 mg/kg,100 mg/kg,,
CCCCc1nc(Cl)c(COC)n1Cc1ccc(-c2ccccc2NS(=O)(=O)C(F)(F)F)cc1,,10 mg/kg,100 mg/kg,4.5,
O=C(O)c1ccccc1-c1ccc(Cn2c(-c3ccccc3)nc(Cl)c2CO)cc1,,10 mg/kg,100 mg/kg,,
CCCCc1nc(Cl)c(CO)n1Cc1ccc(-c2ccc(C(=O)O)cc2)cc1,,>10 mg/kg,,,inactive
CCCCCc1nc(Cl)c(CO)n1Cc1ccc(-c2ccccc2C(=O)O)cc1,980 nM,3 mg/kg,30 mg/kg,,
CCCCc1nc(Cl)c(CNC(=O)OC)n1Cc1ccc(-c2ccccc2-c2nn[nH]n2)cc1,60 nM,1 mg/kg,>10 mg/kg,,
CCCCc1nc(I)c(CO)n1Cc1ccc(-c2ccccc2C(=O)O)cc1,61 nM,10 mg/kg,100 mg/kg,,
CCCCc1nc(Br)c(CO)n1Cc1ccc(-c2ccccc2-c2nn[nH]n2)cc1,,0.3 mg/kg,3 mg/kg,,
CCCCc1nc(Cl)c(C(N)=O)n1Cc1ccc(-c2ccccc2C(=O)O)cc1,150 nM,10 mg/kg,100 mg/kg,,
CCCCc1nc(Cl)c(C(=O)N(C)C)n1Cc1ccc(-c2ccccc2C(=O)O)cc1,1300 nM,10 mg/kg,10 mg/kg,,
CCCCc1nc(Cl)c(CN)n1Cc1ccc(-c2ccccc2C(=O)O)cc1,3200 nM,,,,
CCCCc1nc(Cl)c(C=O)n1Cc1ccc(-c2cccc(-c3nn[nH]n3)c2)cc1,> 1000 nM,>10 mg/kg,30 mg/kg,,
CCCCc1nc(Cl)c(COC)n1Cc1ccc(-c2ccccc2-c2nn[nH]n2)cc1,,1 mg/kg,3 mg/kg,6,
CCCCc1nc(Cl)c(COC)n1Cc1ccc(-c2ccccc2Cc2nnn[nH]2)cc1,300 nM,10 mg/kg,100 mg/kg,,
CCCCCCc1nc(Cl)c(CO)n1Cc1ccc(-c2ccccc2C(=O)O)cc1,,10 mg/kg,,,inactive
CCCCc1nc(Cl)c(C(O)c2ccccc2)n1Cc1ccc(-c2ccccc2-c2nn[nH]n2)cc1 (stereo not given),410 nM,3 mg/kg,>30 mg/kg,,
CCCCc1nc(Cl)c(CNC(=O)OC23C[C@H]4C[C@@H](C2)C[C@@H](C3)C4)n1Cc1ccc(-c2ccccc2C(=O)O)cc1,600 nM,3 mg/kg,30 mg/kg,,
CCCCc1nc(Cl)c(COC(C)=O)n1Cc1ccc(-c2ccccc2C(=O)O)cc1,,10 mg/kg,100 mg/kg,,

Structure (SMILES),IC50 (Angiotensin II receptor),Activity (Rattus norvegicus [1]),Activity (Rattus norvegicus [2]),pKa [3],Activity (Rattus norvegicus [4])
CCCCc1nc(Cl)c(CNC(=O)OC)n1Cc1ccc(-c2ccccc2C(=O)O)cc1,250 nM,3 mg/kg,30 mg/kg,,
CCCCc1nc(Cl)c(CO)n1Cc1ccc(-c2ccccc2C(N)=O)cc1,35000 nM,,,,
CCCCc1nc(Cl)c(/C=N/NC2=NCCN2)n1Cc1ccc(-c2ccccc2-c2nn[nH]n2)cc1,290 nM,3 mg/kg,30 mg/kg,,
CCCCc1nc(Cl)c(/C=N/NS(=O)(=O)c2ccccc2)n1Cc1ccc(-c2ccccc2-c2nn[nH]n2)cc1,660 nM,3 mg/kg,30 mg/kg,,
CCCCc1nc(C(F)(F)F)c(CO)n1Cc1ccc(-c2ccccc2C(=O)O)cc1,62 nM,3 mg/kg,30 mg/kg,,
CCCCc1nc(Cl)c(CO)n1Cc1ccc(-c2ccccc2NS(=O)(=O)C(F)(F)F)cc1,,10 mg/kg,100 mg/kg,4.5,
CCCCc1nc(Cl)c(CO)n1Cc1ccc(-c2ccccc2-c2[nH]nnc2C#N)cc1,280 nM,>1 mg/kg,>10 mg/kg,,
C=CCOC(=O)NCc1c(Cl)nc(CCCC)n1Cc1ccc(-c2ccccc2C(=O)O)cc1,390 nM,10 mg/kg,100 mg/kg,,
CCCCc1nc(Cl)c(CNC(=O)OCC)n1Cc1ccc(-c2ccccc2C(=O)O)cc1,200 nM,10 mg/kg,100 mg/kg,,
CCCc1nc(Cl)c(CO)n1Cc1ccc(-c2ccccc2C(=O)O)cc1,160 nM,3 mg/kg,30 mg/kg,,
CCCCc1nc(Cl)c(CO)n1Cc1ccc(-c2cccc(C(=O)O)c2)cc1,,45 mg/kg,100 mg/kg,,
CCCCc1nc(Cl)c(CO)n1Cc1ccc(-c2ccccc2-c2n[nH]c(C(F)(F)F)n2)cc1,370 nM,1 mg/kg,10 mg/kg,,
CCCCc1nc(Cl)c(COC)n1Cc1ccc(-c2ccccc2C(=O)Nc2nn[nH]n2)cc1,,10 mg/kg,,,
CCCCc1nc(Cl)c(C(=O)OC)n1Cc1ccc(-c2ccccc2C(=O)O)cc1,340 nM,10 mg/kg,100 mg/kg,,
CCCCc1nc(I)c(CO)n1Cc1ccc(-c2ccccc2-c2nn[nH]n2)cc1,,1 mg/kg,10 mg/kg,,
CCCCc1nc(Cl)c(CO)n1Cc1ccc(-c2c(OC)cccc2C(=O)O)cc1,3000 nM,10 mg/kg,100 mg/kg,,
CCCCc1nc(Br)c(CO)n1Cc1ccc(-c2ccccc2C(=O)O)cc1,90 nM,3 mg/kg,30 mg/kg,,
CCCCc1nc(Cl)c(C=O)n1Cc1ccc(-c2ccccc2-c2nn[nH]n2)cc1,20 nM,0.3 mg/kg,3 mg/kg,,
CCCCc1nc(Cl)c(COC)n1Cc1ccc(-c2ccccc2C(=O)O)cc1,,10 mg/kg,100 mg/kg,5,
